Results reported in paper PMC6594083 (Diabetes, Obesity & Metabolism, 2019).
“And” between values parts separate entries of the source, which are not always exact repeats. Equal values may be shown once. Read-outs that look alike come from different tables or passages of the source.

Experiments:
Assay type in all cases: in vivo, human (Japanese patients)
[1] = Pharmacokinetics of ipragliflozin; conditions: human, plasma, oral, AUC24h, day 14, mean ± SD
Procedure, shortened: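 Patients were hospitalized days −2 to 3 and days 13 to 15. […] The analysis set was patients dosed with at least one drug-concentration sample.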

[2] = system: Japanese patients with type 1 diabetes mellitus; conditions: Day 15; for Glycoalbumin, AMD (95% CI): adjusted mean difference to placebo; for Body weight, mean change from baseline / Glycoalbumin, mean change from baseline: mean ± SD
Procedure, shortened: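 Glycoalbumin and body weight were taken as change from baseline to day 15. Differences from placebo came from an analysis of covariance with baseline as covariate, with 95% CI. Analysed in patients with day-14 pharmacodynamic data.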

[3] = system: Japanese patients with type 1 diabetes mellitus; experiment: Concomitant insulin daily dose; conditions: day 14
Procedure, shortened: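 Japanese type 1 diabetes patients on insulin; randomized, double-blind, placebo-controlled. Insulin was adjusted by usual clinical practice on physician instruction, with a cut considered if self-monitored glucose fell below 80 mg/dL. Basal, bolus and total daily units recorded; change from baseline to day 14.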

[4] = system: Japanese patients with type 1 diabetes mellitus; experiment: Safety: serum ketone levels; conditions: for Blood ketone body in patient with AE blood ketone body increased: person; for Mean (SD) change in total serum ketones: baseline until end of treatment
Procedure, shortened: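 Total serum ketones, acetoacetic acid and 3-hydroxybutyric acid were measured at screening, predose on treatment days 1 (baseline), 2, 3, 14 and 15, and in the post-treatment period. Ketone increases were reported as adverse events.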

[5] = system: Japanese patients with type 1 diabetes mellitus; experiment: Safety: treatment-emergent adverse events incl. hypoglycaemia
Procedure, shortened: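 Self-monitored blood glucose was checked four times daily, before each meal and at bedtime. A value ≤70 mg/dL (≤3.89 mmol/L) was recorded as a hypoglycaemia adverse event. Adverse events were coded by MedDRA version 18.0 in all dosed patients.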

## OC[C@H]1O[C@@H](c2ccc(F)c(Cc3cc4ccccc4s3)c2)[C@H](O)[C@@H](O)[C@@H]1O [ipragliflozin]
[1]; 25 mg/day, 25 mg/day
  AUC(0-t): 2510 ± 495 ng·h/mL
[1]; 50 mg/day, 50 mg/day
  AUC(0-t): 5790 ± 1130 ng·h/mL
[2]; 25 mg/day
  Glycoalbumin, AMD (95% CI): −2.17% and −2.17 (−3.84, −0.51) %
  Body weight, mean change from baseline: -0.83 ± 0.48 kg
  Glycoalbumin, mean change from baseline: −2.67 ± 2.30%
[2]; 50 mg/day
  Glycoalbumin, AMD (95% CI): −2.03% and −2.03 (−3.58, −0.48) %
  Body weight, mean change from baseline: -1.18 ± 1.06 kg
  Glycoalbumin, mean change from baseline: −2.53 ± 1.52%
[2]; 100 mg/day
  Body weight, mean change from baseline: -0.94 ± 0.89 kg
  Glycoalbumin, mean change from baseline: −2.95 ± 2.24%
[3]; 25 mg/day
  Total daily insulin dose, % change from baseline (SD): −14.77 ± 14.04%
[3]; 50 mg/day
  Total daily insulin dose, % change from baseline (SD): −18.40 ± 12.49%
[3]; 100 mg/day
  Total daily insulin dose, % change from baseline (SD): −19.25 ± 16.77%
[4]; 25 mg group, day 15, 24 hours postdose
  Blood ketone body in patient with AE blood ketone body increased: 991 µmol/L
[4]; 25 mg/day
  Mean (SD) change in total serum ketones: 173.38 (267.48) μmol/L
[4]; 50 mg group, day 15, 24 hours postdose
  Blood ketone body in patient with AE blood ketone body increased: 968 µmol/L
[4]; 50 mg/day
  Mean (SD) change in total serum ketones: 357.07 (294.41) μmol/L
[4]; 100 mg group, day 2, predose
  Blood ketone body in patient with AE blood ketone body increased: 1200 µmol/L
[4]; 100 mg group, day 15, 24 hours postdose
  Blood ketone body in patient with AE blood ketone body increased: 1770 µmol/L
[4]; 100 mg/day
  Mean (SD) change in total serum ketones: 233.18 (387.35) μmol/L
[5]; 25 mg/day (n = 10)
  Hypoglycaemia, Asymptomatic: 10 (100.0) patients (%)
  Hypoglycaemia, Asymptomatic, number of events: 44 events
  Hypoglycaemia, Documented symptomatic: 8 (80.0) patients (%)
  Hypoglycaemia, Documented symptomatic, number of events: 58 events
  Hypoglycaemia, Drug‐related: 10 (100.0) patients (%)
  Hypoglycaemia, Drug‐related, number of events: 83 events
  Hypoglycaemia, Major: 0 patients (%)
  Hypoglycaemia, Mild, number of events: 102 events
  Hypoglycaemia, Moderate: 1 (10.0) patients (%)
  Hypoglycaemia, Moderate, number of events: 1 events
  Hypoglycaemia, Probable symptomatic: 0 patients (%)
  Hypoglycaemia, Relative: 1 (10.0) patients (%)
  Hypoglycaemia, Relative, number of events: 1 events
  Hypoglycaemia, Serious: 0 patients (%)
  Hypoglycaemia, Severe: 0 patients (%)
  TEAE Beta 2 microglobulin increased: 1 (10.0) patients (%)
  TEAE Blood bilirubin increased: 1 (10.0) patients (%)
  TEAE Blood ketone body increased: 1 (10.0) patients (%)
  TEAE Constipation: 0 patients (%)
  TEAE Decreased appetite: 0 patients (%)
  TEAE Gastroenteritis: 1 (10.0) patients (%)
  TEAE Headache: 0 patients (%)
  TEAE Hemorrhoidal hemorrhage: 0 patients (%)
  TEAE Hyperglycaemia: 0 patients (%)
  TEAE Hypoglycaemia: 10 (100.0) patients (%)
  TEAE Hypoglycaemia, number of events: 103 events
  TEAE Nasopharyngitis: 1 (10.0) patients (%)
  TEAE Overall: 10 (100.0) patients (%)
  TEAE Papule: 0 patients (%)
  TEAE Pollakiuria: 0 patients (%)
  TEAE Pyrexia: 0 patients (%)
  TEAE Upper respiratory tract infection: 0 patients (%)
  TEAE Urine ketone body present: 0 patients (%)
  TEAE Vomiting: 0 patients (%)
[5]; 50 mg/day (n = 12)
  Hypoglycaemia, Asymptomatic: 9 (75.0) patients (%)
  Hypoglycaemia, Asymptomatic, number of events: 34 events
  Hypoglycaemia, Documented symptomatic: 11 (91.7) patients (%)
  Hypoglycaemia, Documented symptomatic, number of events: 96 events
  Hypoglycaemia, Drug‐related: 12 (100.0) patients (%)
  Hypoglycaemia, Drug‐related, number of events: 122 events
  Hypoglycaemia, Major: 0 patients (%)
  Hypoglycaemia, Mild, number of events: 141 events
  Hypoglycaemia, Moderate: 1 (8.3) patients (%)
  Hypoglycaemia, Moderate, number of events: 3 events
  Hypoglycaemia, Probable symptomatic: 3 (25.0) patients (%)
  Hypoglycaemia, Probable symptomatic, number of events: 3 events
  Hypoglycaemia, Relative: 4 (33.3) patients (%)
  Hypoglycaemia, Relative, number of events: 11 events
  Hypoglycaemia, Serious: 0 patients (%)
  Hypoglycaemia, Severe: 0 patients (%)
  TEAE Beta 2 microglobulin increased: 0 patients (%)
  TEAE Blood bilirubin increased: 0 patients (%)
  TEAE Blood ketone body increased: 1 (8.3) patients (%)
  TEAE Constipation: 1 (8.3) patients (%)
  TEAE Decreased appetite: 1 (8.3) patients (%)
  TEAE Gastroenteritis: 0 patients (%)
  TEAE Headache: 0 patients (%)
  TEAE Hemorrhoidal hemorrhage: 0 patients (%)
  TEAE Hyperglycaemia: 1 (8.3) patients (%)
  TEAE Hypoglycaemia: 12 (100.0) patients (%)
  TEAE Hypoglycaemia, number of events: 144 events
  TEAE Nasopharyngitis: 1 (8.3) patients (%)
  TEAE Overall: 12 (100.0) patients (%)
  TEAE Papule: 1 (8.3) patients (%)
  TEAE Pollakiuria: 1 (8.3) patients (%)
  TEAE Pyrexia: 1 (8.3) patients (%)
  TEAE Upper respiratory tract infection: 0 patients (%)
  TEAE Urine ketone body present: 1 (8.3) patients (%)
  TEAE Vomiting: 1 (8.3) patients (%)
[5]; 100 mg/day (n = 10)
  Hypoglycaemia, Asymptomatic: 9 (90.0) patients (%)
  Hypoglycaemia, Asymptomatic, number of events: 60 events
  Hypoglycaemia, Documented symptomatic: 7 (70.0) patients (%)
  Hypoglycaemia, Documented symptomatic, number of events: 25 events
  Hypoglycaemia, Drug‐related: 9 (90.0) patients (%)
  Hypoglycaemia, Drug‐related, number of events: 77 events
  Hypoglycaemia, Major: 0 patients (%)
  Hypoglycaemia, Mild, number of events: 85 events
  Hypoglycaemia, Moderate: 0 patients (%)
  Hypoglycaemia, Probable symptomatic: 0 patients (%)
  Hypoglycaemia, Relative: 0 patients (%)
  Hypoglycaemia, Serious: 0 patients (%)
  Hypoglycaemia, Severe: 0 patients (%)
  TEAE Beta 2 microglobulin increased: 0 patients (%)
  TEAE Blood bilirubin increased: 0 patients (%)
  TEAE Blood ketone body increased: 2 (20.0) patients (%)
  TEAE Constipation: 0 patients (%)
  TEAE Decreased appetite: 0 patients (%)
  TEAE Gastroenteritis: 0 patients (%)
  TEAE Headache: 0 patients (%)
  TEAE Hemorrhoidal hemorrhage: 0 patients (%)
  TEAE Hyperglycaemia: 0 patients (%)
  TEAE Hypoglycaemia: 9 (90.0) patients (%)
  TEAE Hypoglycaemia, number of events: 85 events
  TEAE Nasopharyngitis: 0 patients (%)
  TEAE Overall: 9 (90.0) patients (%)
  TEAE Papule: 0 patients (%)
  TEAE Pollakiuria: 0 patients (%)
  TEAE Pyrexia: 0 patients (%)
  TEAE Upper respiratory tract infection: 1 (10.0) patients (%)
  TEAE Urine ketone body present: 1 (10.0) patients (%)
  TEAE Vomiting: 0 patients (%)
[5]; 25, 50, 100 mg/day for 14 days
  Deaths, serious TEAEs, TEAEs leading to discontinuation: no deaths, other serious TEAEs, or TEAEs leading to discontinuation
  Ketoacidosis: no ketoacidosis was observed
